Data set [1] can be described thus: Stability at room temperature. It counts as physicochemical. The conditions noted are these: for stability at room temperature: 1H NMR in deuterated DMSO up to 3 weeks, HPLC and LCMS in tris buffer.
Data set [2] addresses T1, chymotrypsin-like (CT-L) activity of the 20S proteasome (Oryctolagus cuniculus, UniProt G1T4Q9).
T1 sequence (G1T4Q9 60-263): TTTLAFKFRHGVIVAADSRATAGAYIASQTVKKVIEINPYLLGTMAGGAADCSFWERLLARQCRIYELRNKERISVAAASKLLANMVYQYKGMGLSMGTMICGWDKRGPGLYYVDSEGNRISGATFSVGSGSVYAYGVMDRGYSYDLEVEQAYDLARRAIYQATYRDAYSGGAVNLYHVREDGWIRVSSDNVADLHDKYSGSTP
Kind of data set: In vitro CT-L proteasome inhibition, fluorogenic assay. It counts as biochemical, rabbit. The note with it: for IC50: CT-L inhibitory activity IC50, in vitro.

Data set [3] relates to rabbit 20S proteasome CT-L activity. Description: Dialysis using purified rabbit 20S proteasome. It is filed as biochemical. The note with it: for mode of CT-L proteasome inhibition (reversible or irreversible): concluded from dialysis; for recovery of CT-L activity during dialysis: dialysis up to 18 h at 4 °C. The method, boiled down:
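Test compound at 10 μM, or 0.1% DMSO vehicle, was added to rabbit 20S proteasome (1.5 nM final) in 50 mM Tris-HCl pH 7.6 and held 30 min at room temperature. The mixture was dialysed (3,500 MWCO) against assay buffer at 4 °C and sampled at 0, 0.5, 1, 4, 8 and 18 h. CT-L activity was assayed per the earlier method and normalised to the DMSO control.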

The nature of data set [4]: Stability in biological media by HPLC. The note with it: DMEM and RPMI-1640 without serum, 10 μM, 1% DMSO, 37 °C, 1, 3, 5, 7 days. It is filed as physicochemical. The method, boiled down:
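A 1 mM DMSO stock from fresh powder was diluted into serum-free DMEM or RPMI (10 μM final, 1% DMSO), with 5 replicates per medium, and kept at 37 °C. Vials were removed on days 1, 3, 5 and 7, chilled to 0 °C on ice and analysed at once by HPLC. Conditions: C18, 5 μm, 4.6×150 mm, isocratic 35% or 50% CH3CN/water with 0.1% TFA depending on compound, 1 ml/min, 30 min. Peak area was plotted against day.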

Data set [5] concerns ubiquitinated cellular proteins in MDA-MB-468 cells. Kind of data set: Ubiquitination by Western blot analysis. It counts as cell-based, human. The note with it: MDA-MB-468, 11 hours, various concentrations. Background: A western blot detects proteins with antibodies after separation by electrophoresis.
For data set [6], the target named is T2, trypsin-like (T-L) activity of the proteasome (Oryctolagus cuniculus, UniProt G1SWK8).
T2 sequence (G1SWK8 1-271): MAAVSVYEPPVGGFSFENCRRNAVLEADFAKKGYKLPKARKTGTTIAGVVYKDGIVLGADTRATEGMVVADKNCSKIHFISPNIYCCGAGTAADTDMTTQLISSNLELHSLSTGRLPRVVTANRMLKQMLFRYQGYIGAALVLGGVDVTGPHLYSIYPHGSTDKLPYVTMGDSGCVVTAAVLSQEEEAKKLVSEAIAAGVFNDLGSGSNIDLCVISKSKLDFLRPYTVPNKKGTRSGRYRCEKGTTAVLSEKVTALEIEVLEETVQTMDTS
Kind of data set: In vitro T-L proteasome inhibition, fluorogenic assay. It counts as biochemical, rabbit. The note with it: read-out: T-L inhibition at 10 μM (cells printed ND).

Structures are written as SMILES. Entries after “also recorded” stand apart in the source; their conditions may differ. Some results are limits rather than exact numbers.

On to `O=S(=O)(Nc1cc(Sc2nnc[nH]2)c(O)c2ccccc12)c1ccc(-c2ccccc2)cc1` [Compound 25], for which the “stability at room temperature” value in data set [1] is recorded as “stable at room temperature for up to two weeks”.
With `O=S(=O)(Nc1cc(Sc2nnn[nH]2)c(O)c2ccccc12)c1ccc(Cl)cc1` [Compound 35, N-(3-(1H-tetrazol-5-ylthio)-4-hydroxynaphthalen-1-yl)-4-chlorobenzenesulfonamide], the “selectivity CT-L versus T-L (in words)” value in data set [2] (in vitro) is “equipotent against CT-L and T-L activities”.
Take `O=S(=O)(Nc1cc(Sc2nnn[nH]2)c(O)c2ccccc12)c1ccc(-c2ccc(C(F)(F)F)cc2)cc1` [Compound 39, N-(3-(1H-tetrazol-5-ylthio)-4-hydroxynaphthalen-1-yl)-4′-(trifluoromethyl)biphenyl-4-sulfonamide]: in data set [3], the “mode of CT-L proteasome inhibition (reversible or irreversible)” value is listed as “irreversibly; also recorded: irreversible” and the “recovery of CT-L activity during dialysis” value is reported as “did not show any recovery”. Moreover, in data set [4], the “stability in biological media (HPLC peak area)” value (shortened to “stability in biological media”) was “stable up to 7 days at 37 °C”. For the same molecule, in data set [5], the “ubiquitination / accumulation of ubiquitinated cellular proteins” value is recorded as “concentration-dependent increase in ubiquitination; also recorded: induced the accumulation of ubiquitinated cellular proteins”.
On to `O=S(=O)(Nc1cc(Sc2nnn[nH]2)c(O)c2ccccc12)c1ccc(Oc2ccccc2)cc1` [Compound 15k, N-(3-(1H-tetrazol-5-ylthio)-4-hydroxynaphthalen-1-yl)-4-phenoxybenzenesulfonamide], for which the “fold improved CT-L inhibitory activity” value in data set [2] (compared with compound 1) is given as “up to 20 fold”. Further, the “stability in biological media” value in data set [4] was “stable up to 7 days at 37 °C”.
`O=S(=O)(Nc1cc(Sc2nnn[nH]2)c(O)c2ccccc12)c1ccc(-c2ccccc2)cc1` [Compound 15e, N-(3-(1H-tetrazol-5-ylthio)-4-hydroxynaphthalen-1-yl)biphenyl-4-sulfonamide]: the IC50 (commonly the concentration that inhibits the measured activity by half) in data set [2] is approximately 0.2 µM. Further, the “fold improved CT-L inhibitory activity” value in data set [2] (compared with compound 1) is on record as “up to 20 fold”.
Consider `O=C(O)CSc1cc(NS(=O)(=O)c2cccs2)c2ccccc2c1O` [Compound 1, 2-(1-Hydroxy-4-(thiophene-2-sulfonamido)naphthalen-2-ylthio)acetic acid], for which, in data set [3], the “mode of CT-L proteasome inhibition (reversible or irreversible)” value was “irreversibly; also recorded: irreversible” and the “recovery of CT-L activity during dialysis” value was “did not show any recovery”. Also, the inhibition (in general, the percentage by which the read-out fell short of the control) at 10 µM in data set [6] was less than 70%. Moreover, in data set [1], the “stability at room temperature” value is listed as “stable at room temperature for up to two weeks”. The “impurities (oxidized material) after 2 weeks” value in data set [1] (room temperature, after 2 weeks) is 3–5%. Further, in data set [4], the “stability in biological media” value was “stable up to 7 days at 37 °C”.
For the molecule `O=C(O)CCSc1cc(NS(=O)(=O)c2cccs2)c2ccccc2c1O` [Compound 11d, 3-(1-Hydroxy-4-(thiophene-2-sulfonamido)naphthalen-2-ylthio)propanoic acid], the “fold decreased potency (CT-L)” value in data set [2] (extended side chain, compared with compound 1) is given as 2 fold.
For `O=S(=O)(Nc1cc(Sc2ncn[nH]2)c(O)c2ccccc12)c1ccc(Oc2ccccc2)cc1` [Compound 29, N-(3-(1H-1,2,4-triazol-3-ylthio)-4-hydroxynaphthalen-1-yl)-4-phenoxybenzenesulfonamide], the “fold improved CT-L inhibitory activity” value in data set [2] (compared with compound 1) is “up to 20 fold”. For the same molecule, in data set [2] (in vitro), the “selectivity for CT-L over T-L activity” value came out at 28 fold.
On to `O=S(=O)(Nc1cc(Sc2nnn[nH]2)c(O)c2ccccc12)c1ccc(Cl)c(Cl)c1` [Compound 36, N-(3-(1H-tetrazol-5-ylthio)-4-hydroxynaphthalen-1-yl)-3,4-dichlorobenzenesulfonamide], for which the “selectivity CT-L versus T-L (in words)” value in data set [2] (in vitro) was “equipotent against CT-L and T-L activities”.
In data set [2], `O=S(=O)(Nc1cc(Sc2nnn[nH]2)c(O)c2ccccc12)c1ccc(C2CCCCC2)cc1` [Compound 15h, N-(3-(1H-tetrazol-5-ylthio)-4-hydroxynaphthalen-1-yl)-4-cyclohexylbenzenesulfonamide] had an IC50 of approximately 0.2 µM. In addition, the “fold improved CT-L inhibitory activity” value in data set [2] (compared with compound 1) is given as “up to 20 fold”.
As to `O=C(O)CSc1ccc(NS(=O)(=O)c2cccs2)c2ccccc12` [Compound 23, 2-(4-(Thiophene-2-sulfonamido)naphthalen-1-ylthio)acetic acid], in data set [2], the IC50 is more than 100 µM.
For the molecule `O=S(=O)(Nc1cc(Sc2nnn[nH]2)c(O)c2ccccc12)c1cccs1` [Compound 15d, N-(3-(1H-tetrazol-5-ylthio)-4-hydroxynaphthalen-1-yl)thiophene-2-sulfonamide], the “selectivity CT-L versus T-L (in words)” value in data set [2] (in vitro) is on record as “more selective for T-L over CT-L”.
The molecule `O=S(=O)(Nc1cc(Sc2nnn[nH]2)c(O)c2ccccc12)c1ccc(-c2ccc(F)cc2)cc1` [Compound 15j, N-(3-(1H-tetrazol-5-ylthio)-4-hydroxynaphthalen-1-yl)-4′-fluorobiphenyl-4-sulfonamide] came in with an IC50 in data set [2] of approximately 0.2 µM. In data set [2] (compared with compound 1), the “fold improved CT-L inhibitory activity” value was “up to 20 fold”.
`O=S(=O)(Nc1cc(Sc2ncn[nH]2)c(O)c2ccccc12)c1ccc(-c2ccc(F)cc2)cc1` [Compound 27, N-(3-(1H-1,2,4-triazol-3-ylthio)-4-hydroxynaphthalen-1-yl)-4′-fluorobiphenyl-4-sulfonamide]: the “fold improved CT-L inhibitory activity” value in data set [2] (compared with compound 1) is recorded as “up to 20 fold”.
In data set [2], `O=S(=O)(Nc1cc(Sc2nnn[nH]2)c(O)c2ccccc12)c1ccc(-c2ccccc2)s1` [Compound 15f, N-(3-(1H-tetrazol-5-ylthio)-4-hydroxynaphthalen-1-yl)-5-phenylthiophene-2-sulfonamide] yielded an IC50 of approximately 0.2 µM. Besides, the “fold improved CT-L inhibitory activity” value in data set [2] (compared with compound 1) is listed as “up to 20 fold”. In data set [1], the “stability at room temperature” value is given as “stable at room temperature for up to two weeks”.
